Assay outcomes: PubChem BioAssay, several laboratories
The entries come from a sample that favours hits as a whole.
PolyA inhibitor: inhibitors of polyadenylation in S. cerevisiae. S. cerevisiae SKY197-pL101 polyadenylation reporter, beta-gal luminescence; efflux-impaired pdr1/pdr3 knockout yeast; score 100 = 6 SD above DMSO. activity score, % at 12 µM. 300,000 tested, 0.02% active. AID 1875;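 active = lowest replicate activity score at least 50, where 100 means six control SD above control mean; inconclusive = lowest score under 50 but half or more replicates reach 50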;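 also: yeast exposed to compound for 9 h at 30 °C; higher score means more reporter readthrough which indicates perturbed polyadenylation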
Lmaj promast: Leishmania major promastigote growth inhibition | Leishmania major promastigotes, resazurin fluorescence viability | inhibition, % at 10 µM | 200,000 tested, 9% active | AID 1063; in the data active = inhibition above about 50%;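 also: promastigotes grown with compound for 44 hours at 28 °C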
Calb FLC: C. albicans growth modulation with fluconazole | C. albicans CaCi-2 (fluconazole-resistant clinical isolate) + fluconazole, Alamar Blue growth, 48 h | growth inhibition, % (concentration not given with the values) | 300,000 tested, 0.57% active | AID 1979;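 active = growth inhibition above about 58% in most replicates, limit read from the data, passing the limit was not always enough; inconclusive = exactly half the replicates above a set limit; inactive = most replicates below a set limit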;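 also: all wells also contain fluconazole at 8 µg/ml as a sub-toxic cotreatment; 0% = median of DMSO wells and 100% = median of geldanamycin control wells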
NALP1 inh: NALP1 inhibition. inhibition, % at 10 µM. S. cerevisiae NALP1/ASC/caspase-1 growth, X-gal OD620, 72 h. AID 2071. 280,000 tested, 0.61% active; in the data active = inhibition mostly above about 24%, no sharp cut-off; inactive = mostly below about 32%
T cruzi inh: blocks replication of Trypanosoma cruzi. T. cruzi beta-gal in NIH3T3, luminescence, 90 h. inhibition, % (test concentration not listed). 300,000 tested, 1.4% active;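 active = mean inhibition across valid replicates above about 55%, limit read from the data; inconclusive = mean below that limit but half or more replicates reach it; inactive = mean below it, under half of replicates reach it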;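 also: signal also drops with host cell toxicity which is not excluded here; 0% = plate median of DMSO wells and 100% = zero luminescence signal; higher percent means less beta-gal luminescence so fewer parasites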
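System: Mouse NIH/3T3 fibroblasts infected with β-gal-expressing T. cruzi Tulahuen C4 | Quantity: NIH/3T3 cells, 5,000 per well | Reagent: 5000 reporter trypomastigotes per well | Dosing: Compound pinned at 50 nL/well, DMSO | Schedule: 3 h host attachment, then at least 90 h co-culture | Detection: GalScreen luminescence, 60 min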
NLRP3 yeast inh: NALP3 inhibition in yeast. Yeast reconstituted NLRP3/ASC/caspase-1, beta-gal luminescence, 24 h. inhibition, % at 10 µM. 330,000 tested, 0.39% active. AID 2825;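 active = inhibition of 50% or more; inactive = inhibition below 50%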;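 also: plate controls were induced DMSO wells for no effect and uninduced yeast grown without galactose for full effect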
L major 1uM: L. major promastigote growth inhibition, 1 uM repeat. shares compounds with Lmaj promast. resazurin fluorescence, 48 h. inhibition, % at 1 µM. 1,100 tested, 13% active. AID 1258;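 active = inhibition above about 50% in both repeat tests, limit read from the data; inconclusive = one repeat under the set limit, the other over it; inactive = both repeats under the set limit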
Active calls of the source: *.

Results for CCC1(CC)C(=O)N(Cc2ccccc2)C(=O)N(Cc2ccccc2)C1=O ?
PolyA inhibitor: -3; Lmaj promast: 82*; Calb FLC: 2; NALP1 inh: 4; T cruzi inh: 61*; NLRP3 yeast inh: 5; L major 1uM: inconclusive

How did CNC(=S)N1CC2CC(C1)c1cccc(=O)n1C2 (stereo unspecified) do in these assays?
PolyA inhibitor: 10; Lmaj promast: -2; Calb FLC: -1; NALP1 inh: 25; T cruzi inh: -21; NLRP3 yeast inh: -8

How did FC(F)(F)c1ccc2c(c1)N(CCCN1CCN(CCCl)CC1)c1ccccc1S2 do in these assays?
PolyA inhibitor: 6; Lmaj promast: 100*; Calb FLC: -10; NALP1 inh: 14; T cruzi inh: 29; NLRP3 yeast inh: 10; L major 1uM: -10

Results for O=C(c1ccc(-c2ccccc2)c(F)c1)C1CCCN(CCO)C1 (stereo unspecified) ?
PolyA inhibitor: 6; Lmaj promast: 99*; Calb FLC: -8; NALP1 inh: 10; T cruzi inh: -7; NLRP3 yeast inh: 17; L major 1uM: 63*

How did Cn1cc2c([N+](=O)[O-])cc([N+](=O)[O-])cc2n1 do in these assays?
Lmaj promast: 100*; NALP1 inh: 7; L major 1uM: -4

How did CN(C)C(=S)SSC(=S)N(C)C do in these assays?
PolyA inhibitor: 8; Lmaj promast: 101*; NALP1 inh: 64*; T cruzi inh: 25; L major 1uM: 99*

Results for C/C(=C/C=C/[C@@H](C)C(=O)O)[C@H]1CN[C@H](C(=O)O)[C@H]1CC(=O)O ?
Lmaj promast: -3; NALP1 inh: 19; NLRP3 yeast inh: 17

How did COc1cc(OC)c(OC)cc1CNCCc1ccc(OC)c(OC)c1 do in these assays?
PolyA inhibitor: 15; Lmaj promast: -9; Calb FLC: -4; NALP1 inh: -3; T cruzi inh: -4; NLRP3 yeast inh: 14

Results for COC(=O)[C@@H]1[C@@H](C(=O)OC)C2(c3ccccc3-c3ccccc32)N(c2ccc(Cl)cc2)N1C#N ?
PolyA inhibitor: -23; Lmaj promast: 74*; Calb FLC: -7; NALP1 inh: -5; T cruzi inh: 56*; NLRP3 yeast inh: 9; L major 1uM: 57*

Results for C[C@@]1(CO)[C@H](O)CC[C@@]2(C)[C@H]1CC[C@H]1C[C@@H]3C[C@@]12CC[C@]3(O)CO ?
PolyA inhibitor: 3; Lmaj promast: 100*; NALP1 inh: 24; T cruzi inh: 36; L major 1uM: 95*

Results for O=C(c1ccccc1)C1NC1c1ccccc1 (stereo unspecified) ?
PolyA inhibitor: 0; Calb FLC: 2; NALP1 inh: 0; T cruzi inh: 5; NLRP3 yeast inh: 15

What do the screens show for `CN(C)[C@@H]1C(=O)C(C(N)=O)=C(O)[C@@]2(O)C(=O)C3=C(O)c4c(O)cccc4[C@@](C)(O)C3[C@H](O)C12` (stereo partly specified)?
PolyA inhibitor: -6; Calb FLC: -16; T cruzi inh: -17; NLRP3 yeast inh: 9

Results for O=C(c1cccc(Cl)c1)C1CCCN(Cc2ccon2)C1 (stereo unspecified) ?
PolyA inhibitor: -8; Lmaj promast: -3; Calb FLC: -5; NALP1 inh: 5; T cruzi inh: -12; NLRP3 yeast inh: -2

How did COc1ccc(CNCCc2cccc(F)c2)c2ccccc12 do in these assays?
PolyA inhibitor: -2; Calb FLC: 67; NALP1 inh: 32; T cruzi inh: 47; NLRP3 yeast inh: 25

How did CN(C)C(Cc1ccc(C#N)cc1)C(=O)c1ccccc1 (stereo unspecified) do in these assays?
PolyA inhibitor: -2; Lmaj promast: 4; Calb FLC: -6; NALP1 inh: 35; T cruzi inh: -7; NLRP3 yeast inh: 8

Results for O=P(Nc1cccnc1)(Oc1ccccc1)Oc1ccccc1 ?
PolyA inhibitor: -13; Lmaj promast: 93*; Calb FLC: -15; NALP1 inh: 20; T cruzi inh: 5; NLRP3 yeast inh: -2; L major 1uM: 30

How did CCOc1cccc(C2NCc3ccccc3-n3cccc32)c1O (stereo unspecified) do in these assays?
PolyA inhibitor: -5; Lmaj promast: 19; Calb FLC: -2; NALP1 inh: -20; T cruzi inh: -1; NLRP3 yeast inh: 23

Results for O=C(Cn1ncc2c3ccccc3n(Cc3ccccc3F)c2c1=O)N1CCC2(CC1)OCCO2 ?
PolyA inhibitor: 23; Lmaj promast: -6; Calb FLC: 5; NALP1 inh: 0; T cruzi inh: 3; NLRP3 yeast inh: 6

Results for Cc1cccc(NC(=O)C(C)N2CC=C(c3ccccc3)CC2)c1 (stereo unspecified) ?
PolyA inhibitor: 10; Lmaj promast: 4; Calb FLC: -17; NALP1 inh: 4; T cruzi inh: 15; NLRP3 yeast inh: 5

How did CCc1ccc(/C=C(/C#N)C(N)=S)cc1 do in these assays?
PolyA inhibitor: 8; Lmaj promast: 50*; Calb FLC: 8; NALP1 inh: -1; T cruzi inh: 0; NLRP3 yeast inh: -5; L major 1uM: -19

Results for Cc1ccc(-c2cc(-c3ccc(C)cc3)[n+](C)o2)cc1 ?
PolyA inhibitor: -10; Lmaj promast: 100*; Calb FLC: 65; NALP1 inh: 37; T cruzi inh: 42; L major 1uM: 99*

What do the screens show for `Clc1ccc(CNC2CN3CCC2CC3)cc1` (stereo unspecified)?
PolyA inhibitor: -17; Lmaj promast: 92*; Calb FLC: 16; NALP1 inh: 17; T cruzi inh: 3; NLRP3 yeast inh: 13

Results for c1cc(CNCCc2ccc3c(c2)OCO3)ccn1 ?
PolyA inhibitor: 13; Calb FLC: -3; NALP1 inh: 12; T cruzi inh: 2; NLRP3 yeast inh: 14

What do the screens show for `Cc1ccc(C(=O)Nc2ccc(-n3ccnc3P(=O)(O)c3ccccc3)cc2)cc1`?
PolyA inhibitor: 9; Lmaj promast: -11; Calb FLC: -13; NALP1 inh: 6; T cruzi inh: 3; NLRP3 yeast inh: 9

How did Cc1ccsc1C(=O)C1CCCN(Cc2cnn(C(C)C)c2)C1 (stereo unspecified) do in these assays?
PolyA inhibitor: 7; Lmaj promast: -1; Calb FLC: -10; NALP1 inh: 15; T cruzi inh: 66*; NLRP3 yeast inh: 19

How did C1=C(c2c[nH]c3ccccc23)CCNC1 do in these assays?
PolyA inhibitor: -2; Lmaj promast: 100*; Calb FLC: -14; NALP1 inh: -9; T cruzi inh: inconclusive; NLRP3 yeast inh: 15; L major 1uM: 47

How did O=C1N(c2ccc(Cl)cc2)C(c2cccnc2)N2CCCN12 (stereo unspecified) do in these assays?
PolyA inhibitor: -86; Lmaj promast: 69*; Calb FLC: -6; NALP1 inh: -6; T cruzi inh: 53; NLRP3 yeast inh: 11; L major 1uM: 17
